According to PubChem BioAssay:
Records with an inconclusive call do not appear. The source made the active and inactive calls.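 The calls were made as follows, unless noted: active = growth inhibition above 25% in both replicates, a cutoff set 3 SD above the mean; inconclusive = above 25% in only one replicate; inactive = the rest.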

Columns and labels:
[1] = OD615 S. cerevisiae growth inhibition, permissive medium, pilot counter-assay, permissive growth control for S. cerevisiae lifespan shortening project (AID 705); conditions: OD615, 24 h, at 10 µM, hits give high values
How it was run: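 Test system: Saccharomyces cerevisiae strain carrying genetically modified DeaD replicative-lifespan system; buffer or medium: SC raffinose/galactose permissive medium; dosing: one dose 10 µM, DMSO 0.25% final; times: 24 h exposure, 30 °C; measured by: OD at 615 nm; read-out basis: growth inhibition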

[2] = Restrictive medium S. cerevisiae growth inhibition, OD615, pilot screen of yeast lifespan reduction project, restrictive growth control (AID 706;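 active = growth inhibition above a set limit, 3 SD over mean compound inhibition, in both replicates, cut at about 43% in these data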;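 also: modified DeaD lifespan yeast strain shifted to restrictive glucose medium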); conditions: OD615, 48 h, at 10 µM, hits give high values
How it was run: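 material = engineered S. cerevisiae DeaD strain | buffer or medium = glucose-based CSMM-D restrictive medium | dosing = one concentration, 10 µM final, 0.25% DMSO | schedule = 4 h pre-growth plus 48 h compound exposure, 30 °C | detection = OD615 absorbance reading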

[3] = viability gain of MRP-1-high H69AR cells under doxorubicin, pilot screen, MRP-1 activator project, CellTiter-Glo, duplicate (AID 807;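 active = viability increase at or above a cutoff of the median across tested compounds plus 3 SD, cut at about 8.5% in these data, passing the limit was not always enough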;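 also: compound pretreatment 18-22 h then 72 h combined with doxorubicin; 0% = doxorubicin alone and 100% = vehicle without doxorubicin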); conditions: H69AR viability with doxorubicin, CellTiter-Glo luminescence; at 10 µM; hits give high values
[4] = growth suppression of beta-catenin knockout HCT116, pilot screen, human colon tumor cells (AID 823;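 active = cell viability at or below a set limit in both duplicate runs, the limit being the all-compound median minus 4 SD, cut at about 23% in these data, passing the limit was not always enough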;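 also: 0% = wells killed by 20 µM Hyamine and 100% = untreated DMSO cell wells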); conditions: CellTiter-Glo, 60 h, at 10 µM, hits give low values
[5] = growth suppression of PTEN-deleted HCT116, pilot screen, cell-based, HCT116 clonal line, CellTiter-Glo (AID 824;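 active = viability at or below 27.92% in each of two runs, the all-compound median minus 4 SD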;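 also: 0% = 20 µM Hyamine control and 100% = vehicle cell control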); conditions: 60 h, at 10 µM, hits give low values
[6] = inhibitors of the yeast RAM network, pilot screen, dse1pr::URA3 reporter, 5-FOA selection (AID 869;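 active = inhibition over a set limit, the all-compound mean plus 3 SD, in both replicate runs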;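 also: 0% = DMSO wells with no growth and 100% = 10 µM 1-NA-PP1 with full growth; RAM network block rescues cells from 5-FOA so hits raise OD615 growth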); conditions: S. cerevisiae dse1pr::URA3 5-FOA growth, OD615, 2 d; at 10 µM; hits give high values; strain carries analog-sensitive mutant Cbk1 kinase
[7] = RAM signaling pathway blockade in yeast – S. cerevisiae, Pdr1DBD-CYC8 efflux-inhibited sensitized strain, primary screen (AID 1298;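 active = RAM network inhibition above 8.4% in each of two replicates, 3 SD over the compound average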;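 also: 0% = DMSO untreated cells without growth and 100% = 10 µM 1-NA-PP1 full growth; higher means more yeast growth rescued from 5-FOA killing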); conditions: S. cerevisiae cbk1-as DSE1-URA3 strain, 5-FOA growth OD615, 2 d; at 50 µM; hits give high values

COC(=O)NCc1ccc(Cl)c(Cl)c1
inactive: growth inhibition [1] 0.76% | growth inhibition [2] -7.57% | viability increase [3] -1.07% | viability [4] 85.4% | viability [5] 88.6% | inhibition [6] 0.09% | RAM network inhibition [7] 4.44%

COc1ccc(N(CC(=O)NC2CCCCCCC2)S(=O)(=O)c2c(C)nn(C)c2C)cc1
inactive: growth inhibition [1] -20.7% | growth inhibition [2] -13.6% | viability increase [3] -2.87% | viability [4] 89.2% | viability [5] 87.5% | inhibition [6] 1.31% | RAM network inhibition [7] 0.05%

CC(O)CSc1nc2c(c(=O)n(C)c(=O)n2C)n1CCCc1ccccc1 (stereo not given)
inactive: growth inhibition [1] -7.62% | growth inhibition [2] -5.55% | viability increase [3] 0.66% | viability [4] 101% | viability [5] 96% | inhibition [6] 1.14% | RAM network inhibition [7] 5.17%

CCOc1ccc(N(CC(=O)NCc2cccs2)S(=O)(=O)c2c(C)noc2C)cc1
inactive: growth inhibition [1] -17.4% | growth inhibition [2] -7.87% | viability increase [3] -2.25% | viability [4] 95.1% | viability [5] 94.7% | inhibition [6] 1.49% | RAM network inhibition [7] 6.62%

COc1ccccc1N(CC(O)CN1C(=O)NC(C)(C)C1=O)S(=O)(=O)c1ccc(C)cc1 (stereo not given)
inactive: growth inhibition [1] -7.72% | growth inhibition [2] -4.29% | viability increase [3] -0.66% | viability [4] 101% | viability [5] 99.9% | inhibition [6] 1.41% | RAM network inhibition [7] 5.03%

CC1(C(=O)NCc2cccnc2)CCC(=O)N1CCc1ccccc1 (stereo not given)
inactive: growth inhibition [1] 4.98% | growth inhibition [2] 3.93% | viability increase [3] -0.87% | viability [4] 97% | viability [5] 102% | inhibition [6] 2.94% | RAM network inhibition [7] 2.65%

O=C(Nc1nc2ccccc2s1)c1ccc(Cl)s1
inactive: growth inhibition [1] -14.7% | growth inhibition [2] -29.6% | viability increase [3] -3.11% | viability [4] 88.3% | viability [5] 77% | inhibition [6] 2.79% | RAM network inhibition [7] 1.32%

CCn1cc(C(=O)N2CCn3c(nc4ccccc43)C2)c(=O)c2ccc(C)nc21
inactive: growth inhibition [1] -10.2% | growth inhibition [2] -4.84% | viability increase [3] -2.81% | viability [4] 104% | viability [5] 94.3% | inhibition [6] 2.08% | RAM network inhibition [7] 0.07%

CCOC(=O)C1C(=O)N(C(=O)c2cncc(Br)c2)CC1c1ccccc1 (stereo not given)
inactive: growth inhibition [1] -0.835% | growth inhibition [2] 8.88% | viability increase [3] -0.37% | viability [4] 101% | viability [5] 106% | inhibition [6] 0.985% | RAM network inhibition [7] 9.56%

CCN1C(=O)C(O)(CC(=O)c2ccc3c(c2)OCCO3)c2ccccc21 (stereo not given)
inactive: growth inhibition [1] -0.735% | growth inhibition [2] -5.33% | viability increase [3] -2.07% | viability [4] 99.1% | viability [5] 94% | inhibition [6] 0.24% | RAM network inhibition [7] 5.92%

CC(Sc1nnc(Cn2c(=O)sc3ccccc32)n1C)c1ccccc1 (stereo not given)
inactive: growth inhibition [1] -3.63% | growth inhibition [2] 15.1% | viability increase [3] 0.33% | viability [4] 92.8% | viability [5] 96.3% | inhibition [6] 1.69% | RAM network inhibition [7] 11.7%

CC(=O)Nc1ccc(S(=O)(=O)N2CCN(CCC#N)CC2)cc1
inactive: growth inhibition [1] -4.55% | growth inhibition [2] 6.44% | viability increase [3] 0.85% | viability [4] 111% | viability [5] 97.1% | inhibition [6] 1.86% | RAM network inhibition [7] 0.19%

O=C(Nc1nc(-c2ccccc2)cs1)c1cccs1
inactive: growth inhibition [1] -5.78% | growth inhibition [2] -1.27% | viability increase [3] -1.21% | viability [4] 66.3% | viability [5] 72.8% | inhibition [6] -0.845% | RAM network inhibition [7] 2.45%

COc1ccc(C2CC(c3cccc(Cl)c3)n3nc(N)nc3N2)cc1 (stereo not given)
inactive: growth inhibition [1] -3.22% | growth inhibition [2] -3.25% | viability increase [3] -0.53% | viability [4] 99.8% | viability [5] 89.9% | inhibition [6] 1.37% | RAM network inhibition [7] 2.3%

COc1ccccc1N1CCN(C(CNC(=O)C2CCCCC2)c2cccnc2)CC1 (stereo not given)
inactive: growth inhibition [1] -3.31% | growth inhibition [2] -3.02% | viability increase [3] 1.93% | viability [4] 90.1% | viability [5] 94.4% | inhibition [6] 0.775% | RAM network inhibition [7] 3.85%

Cc1cc(C)c2c(=O)n(CC(=O)N3CCC(N4CCCCC4)CC3)sc2n1
inactive: growth inhibition [1] 4.7% | growth inhibition [2] 9.28% | viability increase [3] -7.14% | inhibition [6] 2.08% | RAM network inhibition [7] 0.2%
active: viability [4] 2.7% | viability [5] 16.2%

CCOc1ccccc1NC(=O)C1CCN(S(=O)(=O)c2cccc3cccnc23)CC1
inactive: growth inhibition [1] 1.06% | growth inhibition [2] -4.09% | viability increase [3] -3.97% | viability [4] 85.2% | viability [5] 80.9% | inhibition [6] 1.24% | RAM network inhibition [7] 1.72%

CCCn1c(N2CCN(Cc3cccc(C)c3)CC2)nc2c1c(=O)[nH]c(=O)n2C
inactive: growth inhibition [1] 5.6% | growth inhibition [2] 2.15% | viability increase [3] -5.06% | viability [4] 89.3% | viability [5] 82.8% | inhibition [6] 1.34% | RAM network inhibition [7] 2.5%

COc1cc(S(=O)(=O)N2CCN(c3ccccc3)CC2)ccc1Cl
inactive: growth inhibition [1] -16.9% | growth inhibition [2] -14% | viability increase [3] -3.07% | viability [4] 95.1% | viability [5] 95.3% | inhibition [6] 0.17% | RAM network inhibition [7] 6.95%

COc1ccc(OCC(=O)N2CCN(C(=O)c3ccccc3)CC2)cc1
inactive: growth inhibition [1] -15.8% | growth inhibition [2] -9.8% | viability increase [3] 1.19% | viability [4] 91.1% | viability [5] 87.2% | inhibition [6] 1.66% | RAM network inhibition [7] 0.47%

CCN(CC)S(=O)(=O)c1cc(C(=O)Oc2ccccc2OC)ccc1OC
inactive: growth inhibition [1] 4.58% | growth inhibition [2] 2.38% | viability increase [3] -0.11% | viability [4] 86.1% | viability [5] 85.6% | inhibition [6] 1.38% | RAM network inhibition [7] 3.93%

Cc1cc(C)n2nc(S(=O)(=O)N(CC(C)C)CC(C)C)nc2n1
inactive: growth inhibition [1] 3.3% | growth inhibition [2] 3.41% | viability increase [3] -1.13% | viability [4] 104% | viability [5] 94.2% | inhibition [6] 1.08% | RAM network inhibition [7] 0.22%

COc1ccc(S(=O)(=O)Nc2ccc3c(c2)OCO3)cc1C(=O)O
inactive: growth inhibition [1] -4.6% | growth inhibition [2] -5.47% | viability increase [3] -1.95% | viability [4] 93.5% | viability [5] 94.5% | inhibition [6] 0.425% | RAM network inhibition [7] 3.99%

CC(=O)c1ccc(NC(=O)CSc2nnc(Cc3cccn3C)n2-c2ccc(F)cc2)cc1
inactive: growth inhibition [1] 0.105% | growth inhibition [2] 12.5% | viability increase [3] -2.21% | viability [4] 98% | viability [5] 94.3% | inhibition [6] 0.005% | RAM network inhibition [7] 5.1%

Cc1ccccc1-c1c(C)oc2cc(O)ccc2c1=O
inactive: growth inhibition [1] 1.68% | growth inhibition [2] -0.005% | viability increase [3] -4.28% | viability [4] 96.8% | viability [5] 92.2% | inhibition [6] 2.21% | RAM network inhibition [7] 2.67%

COc1ccc(-c2[nH]c(-c3ccc(F)cc3)nc2SCC(=O)NCc2ccco2)cc1OC
inactive: growth inhibition [1] -4.83% | growth inhibition [2] 12.4% | viability increase [3] -2.49% | viability [4] 96.9% | viability [5] 92.9% | inhibition [6] 0.93% | RAM network inhibition [7] 4.24%

COCCn1c(SCC(=O)N2CCN(c3ccccc3)CC2)nc2c(c1=O)SC(C)C2 (stereo not given)
inactive: growth inhibition [1] 10.7% | growth inhibition [2] 10.7% | viability increase [3] -3.54% | viability [4] 103% | viability [5] 92.9% | inhibition [6] 1.65% | RAM network inhibition [7] 2.75%

O=C(NCc1ccco1)N1c2ccccc2Sc2ccccc21
inactive: growth inhibition [1] -12.9% | growth inhibition [2] -8.64% | viability increase [3] -4.68% | viability [4] 88% | viability [5] 91.6% | inhibition [6] 0.805% | RAM network inhibition [7] 4.32%

CC(Cc1c[nH]c2ccccc12)NC(=O)C1CCCNC1=O (stereo not given)
inactive: growth inhibition [1] -5.75% | growth inhibition [2] 8.45% | viability increase [3] -0.46% | viability [4] 99.4% | viability [5] 103% | inhibition [6] 1.27% | RAM network inhibition [7] 0.66%

CCCn1c(CN2CCN(C(=O)c3ccco3)CC2)nc2c1c(=O)n(C)c(=O)n2C
inactive: growth inhibition [1] -14.1% | growth inhibition [2] -25.5% | viability increase [3] -1.84% | viability [4] 97% | viability [5] 93.8% | inhibition [6] 0.34% | RAM network inhibition [7] 2.82%

CCOc1ccc(N(CC(=O)NCCCOC)S(C)(=O)=O)cc1
inactive: growth inhibition [1] 4.66% | growth inhibition [2] 3.23% | viability increase [3] -2.35% | viability [4] 98.9% | viability [5] 101% | inhibition [6] 0.95% | RAM network inhibition [7] 2.73%

CC(C)=C1SC(N2CCN(Cc3ccccc3)CC2)=NC1=O
inactive: growth inhibition [1] -6.78% | growth inhibition [2] -0.855% | viability increase [3] -2.86% | viability [4] 94.9% | viability [5] 97.5% | inhibition [6] 0.52% | RAM network inhibition [7] 4.6%

CC1CCN(c2nc(-c3ccccc3)c(C#N)c(=O)[nH]2)CC1
inactive: growth inhibition [1] -10.1% | growth inhibition [2] -13.7% | viability increase [3] -0.55% | viability [4] 101% | viability [5] 92.1% | inhibition [6] 1.46% | RAM network inhibition [7] 2.74%

Cc1ccccc1N1C(=O)c2cccc3c(N(C)CCO)ccc(c23)C1=O
inactive: growth inhibition [1] 5.99% | growth inhibition [2] -6.49% | viability increase [3] -3.91% | viability [4] 104% | viability [5] 90.4% | inhibition [6] 2.26% | RAM network inhibition [7] 2.12%

COc1cccc(C2=N/C(=C\N(C)C)C(=O)O2)c1
inactive: growth inhibition [1] 1.7% | growth inhibition [2] 11.6% | viability increase [3] -0.29% | viability [4] 94.7% | viability [5] 102% | inhibition [6] -0.855% | RAM network inhibition [7] 2.96%
